Experimental data: PubChem BioAssay AID1019 (Sanford-Burnham Center for Chemical Genomics, 2008)
Screen size: about 190,000 compounds; fewer than 10 were called active.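 The calls were made as follows: active = over 50% inhibition of intestinal alkaline phosphatase at 20 µM in the single-dose screen; inactive = the rest.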 The list is a sample of the results.

These compounds were tested on alkaline phosphatase, intestinal [Bos taurus] (assay: IAP enzyme activity blockers – biochemical, bovine IAP, CDP-star luminescence, selectivity assay for TNAP inhibitor project, primary screen (AID 1019)). Details: purified bovine IAP, 30 min, at 20 µM, active compounds read high.
In short: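 Incubation: 30 min reaction at room temperature / Material: purified bovine intestinal alkaline phosphatase (IAP) enzyme / Input: enzyme at 1/65,000,000 dilution / Dosing: 20 µM single dose / Signal: CDP-star luminescence signal / Reagent: CDP-star chemiluminescent phosphatase substrate, 30 µM final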
`O=C(C/C(=N\NC(=O)c1ccccc1Br)C(F)(F)F)c1cccs1` was tested, and the inhibition was 5.9% (inactive). In the case of `Cc1ccc(C(=O)N2CCN(S(=O)(=O)N3CCOCC3)CC2)cc1`, the inhibition is reported as 9% (inactive). In the case of `CCc1cccc(C)c1NC(=O)COC(=O)Cc1ccsc1`, the inhibition is reported as -0.9% (inactive). `O=C(CSc1nncs1)NC1CCCc2ccccc21` (centres undefined) was tested, and the inhibition was -2.1% (inactive). In the case of `Cc1ccc2nc(C)cc(N/N=C/c3ccc(F)cc3)c2c1`, the inhibition is reported as 0.2% (inactive). With `O=C(COC(=O)Cn1cnc2ccccc2c1=O)NCC12CC3CC(CC(C3)C1)C2` the inhibition was 12.5% (inactive). For `O=C1CCC(CCC(=O)N2CCCC(C(=O)c3ccc(Cl)cc3)C2)=NN1` (centres undefined), the inhibition was -3% (inactive). For `CCC(C)CN1CCC(CO)(Cc2ccccc2Cl)CC1` (centres undefined), the inhibition was -18.6% (inactive). In the case of `COc1ccc(N2C(=O)C(Cc3ccccc3)NC2=S)cc1` (centres undefined), the inhibition is reported as -2.9% (inactive). With `COc1ccc(-n2cnnc2SCC(=O)Nc2cccc([N+](=O)[O-])c2)cc1` the inhibition was 8.1% (inactive). In the case of `Cc1nc2scc(-c3cccs3)c2c(=O)n1N`, the inhibition is reported as -37.2% (inactive). In the case of `CCN(CC(=O)Nc1ccc(Cl)c(S(=O)(=O)N(C)C)c1)Cc1nc2ccccc2c(=O)[nH]1`, the inhibition is reported as -108% (inactive). With `COc1cc(C(=O)Nc2cc(C(F)(F)F)ccc2-n2cncn2)cc(OC)c1OC` the inhibition was -1.7% (inactive). With `NS(=O)(=O)c1ccc(CCNC(=O)c2ccc(Cl)cc2[N+](=O)[O-])cc1` the inhibition was -14.5% (inactive). In the case of `Cc1nc2ccccn2c1C(=O)NN=C1CCN(C)CC1`, the inhibition is reported as -6.8% (inactive). With `CC(=O)NNC1=Nc2ccccc2N(C)C(C)C1` (centres undefined) the inhibition was 26.5% (inactive). In the case of `Clc1ccc(N/N=C/c2cccs2)nn1`, the inhibition is reported as -1.4% (inactive). With `Cc1cccc(CSc2ccc(-c3cccs3)nn2)c1` the inhibition was 14.5% (inactive). In the case of `COC(=O)c1c(NC(=O)c2c(Cl)cnn2C)sc(C)c1C`, the inhibition is reported as 0.9% (inactive). With `O=C(NCc1cccs1)c1cc(-c2ccccn2)nc2ccc(Br)cc12` the inhibition was -9.8% (inactive). In the case of `CC1CCN(C(=O)c2ccc(S(=O)(=O)Cc3cc(F)ccc3F)c([N+](=O)[O-])c2)CC1`, the inhibition is reported as 18.6% (inactive). With `COc1ccc(CCN=C2SCC(=O)N2Cc2ccccc2)cc1OC` the inhibition was 3.1% (inactive). `COc1ccc(C(=O)NNC(=O)c2cc(C)[nH]n2)cc1` was tested, and the inhibition was -38.6% (inactive). With `CCN(CC)CCN(C(=O)c1ccc(N2C(=O)CCC2=O)cc1)c1nc2cc3c(cc2s1)OCO3` the inhibition was -11.6% (inactive). In the case of `CC(=O)Nc1ccc(C(=O)OCC(=O)Nc2ccc([N+](=O)[O-])cc2C(F)(F)F)cc1`, the inhibition is reported as 34.7% (inactive). `Cn1cc(CN2CCCCC2c2ccccn2)c(-c2ccc3c(c2)OCCO3)n1` (centres undefined) was tested, and the inhibition was 6.3% (inactive). With `COc1ccc(C(=O)Nc2ccc(N3CCC(C)CC3)cc2)cc1Br` the inhibition was -10.7% (inactive). In the case of `O=C(CSc1ccccc1)Nc1cc(Cl)ccc1Oc1ccccc1`, the inhibition is reported as 6.2% (inactive). In the case of `N/C(Cc1ccc([N+](=O)[O-])cc1)=N\OC(=O)C1CCCCC1`, the inhibition is reported as -0.5% (inactive). With `CCCCS(=O)c1snnc1C` (centres undefined) the inhibition was -11.4% (inactive). In the case of `C[C@@H]1NC(=O)c2cc([N+](=O)[O-])cc(F)c2NCCC[C@@H](C(N)=O)NC(=O)[C@H](CC(N)=O)NC1=O`, the inhibition is reported as 38.7% (inactive). For `CCN(CC)C(=O)Oc1ccc(OC(=O)N(CC)CC)cc1`, the inhibition was -10.3% (inactive). In the case of `CC(=O)NCC(=O)N(Cc1ccco1)C1(C(=O)NC2CCCC2)CCCCC1`, the inhibition is reported as 3.8% (inactive). With `CCOC(=O)c1c(CN(C)C)n(-c2ccccc2)c2cc(Br)c(O)cc12` the inhibition was -6.7% (inactive). With `CC(C)C(=O)Nc1ccc2oc(=O)ccc2c1` the inhibition was 7% (inactive). In the case of `CCOC(=O)/C(C#N)=C/c1ccc(N2CCCCC2)cc1`, the inhibition is reported as 11.8% (inactive). For `CC(C)(c1ccccc1)c1ccc(OCCN)cc1`, the inhibition was 14.7% (inactive). In the case of `COC(=O)Cc1ccc(NC(=S)NCc2ccco2)cc1`, the inhibition is reported as 4% (inactive). For `COc1ccc(/C=N/N=C2/C(=O)Nc3ccccc32)cc1O`, the inhibition was 5% (inactive). In the case of `COc1cc(NS(=O)(=O)c2ccc(NC(=O)CN3C(=O)c4ccccc4C3=O)cc2)ncn1`, the inhibition is reported as 3.8% (inactive). `CN(C)CCN=c1cc(-c2ccccc2)oc2ccc(Cl)cc12` was tested, and the inhibition was -8.9% (inactive). `CC(C)(C)NC(=O)c1ccc(Cn2cc(C(F)(F)F)ccc2=O)cc1` was tested, and the inhibition was 4.3% (inactive). With `Oc1ccc(N2CCN(C(=S)NCc3ccccc3)CC2)cc1` the inhibition was 6.1% (inactive). With `CCCCN(CC)CCCNC(=O)c1ccc(CSc2nc3ccncc3[nH]2)cc1` the inhibition was -24% (inactive). For `O=C(CCc1ccccc1)Nc1nn[nH]n1`, the inhibition was 5.5% (inactive). For `CC1CCCN(CC(O)COc2ccc3c(c2)OCO3)C1` (centres undefined), the inhibition was 3.1% (inactive). With `Cc1ccccc1C1CC(c2cccs2)=NN1S(C)(=O)=O` (centres undefined) the inhibition was 18.1% (inactive). With `CCN(c1ccccc1)S(=O)(=O)c1ccc2[nH]c(=O)[nH]c2c1` the inhibition was 3.4% (inactive). `O=S(=O)(NCCc1ccc(F)cc1)c1cccc2cccnc12` was tested, and the inhibition was 10.8% (inactive). With `COc1cc(/C=C/C(=O)OCC(=O)N2CCOCC2)ccc1OCC#N` the inhibition was -7.3% (inactive). With `O=C(Cn1cnc2ccccc21)N/N=C/c1ccco1` the inhibition was -22.7% (inactive). In the case of `CC1CC(C)CN(CCC(=O)Nc2ccc3c(c2)CCC3)C1` (centres undefined), the inhibition is reported as -14.7% (inactive). `O=C(COC(=O)/C=C/c1ccc(S(=O)(=O)N2CCCCCC2)cc1)NCc1ccccc1Cl` was tested, and the inhibition was 14.5% (inactive). With `CCCNC(=O)NC(=O)COC(=O)CC(NC(N)=O)c1ccc(Cl)cc1` (centres undefined) the inhibition was 7.6% (inactive). `Cc1c(C=O)c2ccccc2n1CC(=O)O` was tested, and the inhibition was -6.7% (inactive). For `CCn1nc(C)c(CN2CCN(Cc3ccc(OC)c(C)c3C)C(CCO)C2)c1C` (centres undefined), the inhibition was -4.7% (inactive). `COc1ccc(C2CC(c3cccs3)Nc3nnnn32)cc1` (centres undefined) was tested, and the inhibition was 16.6% (inactive). With `CCN(CC)C(=O)N(CC)Cc1ccccc1` the inhibition was -1.7% (inactive). For `Cc1ccc(Nc2c(F)c(F)c(F)c(F)c2C(=O)O)c(C)c1`, the inhibition was 1.3% (inactive). `C=CCN(c1ccc(Cl)cc1)S(=O)(=O)c1cccc(C(=O)OCC(=O)N(C)C)c1` was tested, and the inhibition was -6.8% (inactive). In the case of `Cn1cc(-c2ccccc2)cc(C#N)c1=O`, the inhibition is reported as -3.4% (inactive). With `CC(C)(C)n1ncc2c(=O)n(Cc3ccc(Cl)cc3)cnc21` the inhibition was -1.6% (inactive). With `CCCCCCCNc1nc(Cl)nc(NCCO)n1` the inhibition was -10.7% (inactive). With `CCOC(=O)C1(Cc2ccccc2C(F)(F)F)CCN(C(=O)c2cc(C)n(C)n2)CC1` the inhibition was -5.4% (inactive). `CCN(CC)CCNc1nc(-c2ccc(OC(F)F)cc2)c(C)s1` was tested, and the inhibition was -8.2% (inactive). In the case of `O=C(Nc1cccc(F)c1)c1coc(=O)c(Br)c1`, the inhibition is reported as 13.2% (inactive). With `COC(=O)c1ccc(C(=O)OC)c(NC(=S)N2CCN(c3ccc(F)cc3)CC2)c1` the inhibition was -5.9% (inactive). For `CC(NC(=O)CCC(=O)N1CCN(S(=O)(=O)c2ccc(Cl)cc2)CC1)c1ccccc1` (centres undefined), the inhibition was -56.8% (inactive). For `COc1cc(C(=S)NC2CCCCC2)ccc1O`, the inhibition was 5.4% (inactive). With `CCOc1ccc(NC(=S)NC(=O)/C=C/c2ccc(OC)cc2)c([N+](=O)[O-])c1` the inhibition was -34% (inactive). `C=CCO/N=C/C1=C(O)C(C(=O)OC)C(C)(C)CC1=O` (centres undefined) was tested, and the inhibition was -21.8% (inactive). For `CC(NC(=O)CC1SC(N)=NC1=O)c1ccccc1` (centres undefined), the inhibition was -8.1% (inactive). `C/C(=N\NC(=O)c1ccc(CSc2nc(C)cc(C)n2)cc1)C1CCCCC1` was tested, and the inhibition was -2.1% (inactive). In the case of `COc1ccc(OC)c(CNC(=O)c2cc(=O)[nH]c3ccc(S(=O)(=O)N4CCCC4)cc23)c1`, the inhibition is reported as 9.9% (inactive). With `Cc1cccc(NC(=O)c2nnn(-c3cccc(C(F)(F)F)c3)c2N)c1` the inhibition was 6.8% (inactive). `CCOC(=O)N1CCN(C(=O)C2CCN(Cc3ccc(OC)cc3OC)CC2)CC1` was tested, and the inhibition was 3.5% (inactive). For `O=C(NCCc1ccccc1)C1CCN(S(=O)(=O)c2ccc(Br)s2)CC1`, the inhibition was 2.9% (inactive). For `CSc1nc2c(c(=O)[nH]1)C(c1cccc(Cl)c1Cl)CC(=O)N2` (centres undefined), the inhibition was -12.6% (inactive). For `Cc1ccc(CCC(=O)Nc2ncc(Cc3cc(Cl)ccc3Cl)s2)o1`, the inhibition was 5.3% (inactive).
